Measured values from ChEMBL document CHEMBL1148398, “Design, synthesis, and biological evaluation of thio-containing compounds with serum HDL-cholesterol-elevating properties” (2004).

Legend:
Rattus norvegicus [1] = experiment: Effect of compound on gain in body weight in 4th group of normal chow-fed male rats after a dose of 10 mg/kg/day; type: functional
Outline: (§1)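 Male Sprague–Dawley CD rats (60–80 g) on standard chow under a reversed 12 h light/dark cycle. Compound was suspended in 1.3% Tween 80/0.25% CMC and given as a single daily oral gavage dose for 4 days. Rats were fasted overnight and killed 24 h after the last dose. Serum ALT, AST, ALKP and LDH were read on a clinical analyzer. Weight gain was start versus end weight. Mean ± SEM, n = 6.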

Rattus norvegicus [2] = experiment: Percent change in total plasma cholesterol in hypercholesterolemic rats dosed at 100 mg/kg/day for 8 days; type: functional
Rattus norvegicus [3] = experiment: Percent change in low-density lipoprotein cholesterol following oral administration of compound in normal chow-fed rats at 100 mg/kg/day for 4 days; type: functional
Outline: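 Chow-fed male Sprague–Dawley CD rats, 60–80 g, gavaged 100 mg/kg/day for 4 days in 1.3% Tween 80/0.25% CMC. Fasted overnight, bled 24 h after the last dose. Total cholesterol and glycerol-blanked triglycerides read enzymatically; lipoproteins by FPLC with cholesterol per fraction. % change versus control; six per group, p < 0.05.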

Rattus norvegicus [4] = experiment: Effect of compound on alanine aminotransferase (ALT) levels in 6th group of normal chow-fed male rats after a dose of 50 mg/kg/day; type: functional, organism-based; outline: as §1
Rattus norvegicus [5] = experiment: Effect of compound on alanine aminotransferase (ALT) levels in 7th group of normal chow-fed male rats after a dose of 100 mg/kg/day; type: functional, organism-based; outline: as §1
Rattus norvegicus [6] = experiment: Effect of compound on alkaline phosphatase (ALKP) levels in 4th group of normal chow-fed male rats after a dose of 10 mg/kg/day; type: functional, organism-based; outline: as §1
Rattus norvegicus [7] = experiment: Effect of compound on aspartate aminotransferase (AST) levels in 1st group of normal chow-fed male rats after a dose of 1 mg/kg/day; type: functional, organism-based; outline: as §1
Rattus norvegicus [8] = experiment: Effect of compound on aspartate aminotransferase (AST) levels in 2nd group of normal chow-fed male rats after a dose of 2 mg/kg/day; type: functional, organism-based; outline: as §1
Rattus norvegicus [9] = experiment: Effect of compound on aspartate aminotransferase (AST) levels in 5th group of normal chow-fed male rats after a dose of 20 mg/kg/day; type: functional, organism-based; outline: as §1
Rattus norvegicus [10] = experiment: Effect of compound on relative liver weight in 3rd group of normal chow-fed male rats after a dose of 5 mg/kg/day; type: functional
Outline: (§2)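 Chow-fed male Sprague–Dawley CD rats, 60–80 g, dosed by oral gavage once daily for 4 days in 1.3% Tween 80/0.25% CMC. Fasted overnight and sacrificed 24 h after the last dose. Liver weight expressed as % of body weight at termination. Six per group, mean ± SEM.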

Rattus norvegicus [11] = experiment: Effect of compound on relative liver weight in 6th group of normal chow-fed male rats after a dose of 50 mg/kg/day; type: functional; outline: as §2
Rattus norvegicus [12] = experiment: Effect of compound on low-density lipoprotein cholesterol levels in 3rd group of normal chow-fed male rats after a dose of 5 mg/kg/day; type: functional, organism-based
Outline: (§3)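 Male Sprague–Dawley CD rats, 60–80 g, on standard chow with reverse 12 h light/dark cycle. One oral gavage dose daily for 4 days, suspended in 1.3% Tween 80 and 0.25% CMC. Fasted overnight; sacrificed 24 h after the last dose. Serum TC on clinical analyzer, lipoproteins by FPLC with cholesterol per fraction, T4 on analyzer. Mean ± SEM, six rats per group.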

Rattus norvegicus [13] = experiment: Effect of compound on serum apolipoprotein A1 concentration in chow-fed male rats at a dose of 100 mg/kg/day; type: functional, organism-based
Outline: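 Separate dose-response study in male Sprague–Dawley CD rats, 60–80 g, on chow. Oral gavage once daily for 4 days in 1.3% Tween 80 / 0.25% CMC; fasted overnight, bled 24 h after last dose. Apo-A1 by ELISA with rabbit anti-rat primary, alkaline phosphatase-conjugated anti-rabbit IgG and p-nitrophenyl phosphate substrate. HDL-C by FPLC fractionation. Mean ± SEM, six per group.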

Rattus norvegicus [14] = experiment: Effect of compound on thyroxine levels in 4th group of normal chow-fed male rats after a dose of 10 mg/kg/day; type: functional, organism-based; outline: as §3
Rattus norvegicus [15] = experiment: Effect of compound on total plasma cholesterol levels in 3rd group of normal chow-fed male rats after a dose of 5 mg/kg/day; type: functional, organism-based; outline: as §3
Rattus norvegicus [16] = experiment: Effect of compound on triglycerides level in 1st group of normal chow-fed male rats after a dose of 1 mg/kg/day; type: functional, organism-based
Outline: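 Male Sprague–Dawley CD rats (60–80 g) on Purina 5001 chow with a reverse 12 h light/dark cycle. Dosed once daily by oral gavage for 4 days, suspended in 1.3% Tween 80 / 0.25% CMC. Fasted overnight and bled 24 h after the last dose. Serum TC and glycerol-blanked TG measured enzymatically; VLDL-C by FPLC fractionation with cholesterol assay. n=6, mean ± SEM.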

[17] = Effect on serum lipids in 3rd group of cholesterol-fed male hamsters at 30 mg/kg/day after 14 days of treatment was evaluated as ratio of total cholesterol levels to high-density lipoprotein cholesterol levels; type: functional
Outline: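 Male Syrian Golden hamsters on chow plus 0.25% cholesterol, 2 weeks before and during dosing. Oral gavage for 14 days in 2% Tween 80/saline. Fasted 4 h before sacrifice. Serum total cholesterol measured enzymatically; HDL-C from cholesterol in FPLC lipoprotein fractions; TC/HDL-C ratio calculated. Six per group, mean ± SEM.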

[18] = Effect on serum lipids in 3rd group of normal chow-fed male rats after a dose of 5 mg/kg/day was evaluated as ratio of total plasma cholesterol levels to high-density lipoprotein cholesterol levels; type: functional
Outline: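 Male Sprague–Dawley CD rats, 60–80 g, chow-fed, dosed by oral gavage daily for 4 days in 1.3% Tween 80/0.25% CMC. Fasted overnight, bled 24 h after the last dose. Serum total cholesterol by enzymatic reagent; HDL-C from cholesterol in FPLC fractions; TPC/HDL-C ratio calculated. Six per group, mean ± SEM.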

Rattus norvegicus [19] = experiment: Effect of compound on liver weight in 3rd group of normal chow-fed male rats after a dose of 5 mg/kg/day; type: functional
Outline: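 Male Sprague–Dawley CD rats, 60–80 g, on chow with a reverse 12 h light/dark cycle. Given one oral gavage dose daily for 4 days, suspended in 1.3% Tween 80/0.25% CMC. Fasted overnight and sacrificed 24 h after the last dose for blood and liver. Serum liver enzymes read on a clinical analyzer. Six per group, mean ± SEM.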

Mesocricetus auratus = experiment: Effect of compound on gain in body weight in 1st group of cholesterol-fed male hamsters at 3 mg/kg/day after 14 days of treatment
Cricetinae gen. sp. [20] = experiment: Effect of compound on alkaline phosphatase (ALKP) levels in 1st group of cholesterol-fed male hamsters at 3 mg/kg/day after 14 days of treatment; settings: Mesocricetus auratus
Cricetinae gen. sp. [21] = experiment: Effect of compound on lactic dehydrogenase (LDH) levels in 2nd group of cholesterol-fed male hamsters at 10 mg/kg/day after 14 days of treatment; settings: Mesocricetus auratus
Cricetinae gen. sp. [22] = experiment: Effect of compound on low-density lipoprotein cholesterol levels in 1st group of cholesterol-fed male hamsters at 3 mg/kg/day after 14 days of treatment; settings: Mesocricetus auratus
Cricetinae gen. sp. [23] = experiment: Effect of compound on low-density lipoprotein cholesterol levels in 2nd group of cholesterol-fed male hamsters at 10 mg/kg/day after 14 days of treatment; settings: Mesocricetus auratus

## CCN1CC(=O)N(c2cc(Cl)ccc2C)C1=S
Rattus norvegicus [1]
  Body weight: 33.2 g
Rattus norvegicus [2]
  Change: 53%
Rattus norvegicus [3]
  Change: 9.6%
Rattus norvegicus [4]
  Level: 62 U l-1
Rattus norvegicus [5]
  Level: 67 U l-1
Rattus norvegicus [6]
  Level: 327 U l-1
Rattus norvegicus [7]
  Level: 216 U l-1
Rattus norvegicus [8]
  Level: 195 U l-1
Rattus norvegicus [9]
  Level: 318 U l-1
Rattus norvegicus [10]
  Relative liver weight: 3.8%
Rattus norvegicus [11]
  Relative liver weight: 4%
Rattus norvegicus [12]
  Serum level: 6 mg/dL
Rattus norvegicus [13]
  Serum level: 96.4 mg/dL
Rattus norvegicus [14]
  Serum level: 3.98 µg/dL
Rattus norvegicus [15]
  Serum level: 62 mg/dL
Rattus norvegicus [16]
  Serum level: 18 mg/dL
[17]
  Ratio: 2.39
[18]
  Ratio: 1.39
Rattus norvegicus [19]
  Liver weight: 7.2 g
Mesocricetus auratus
  Body weight: 10.2 g
Cricetinae gen. sp. [20]
  Level: 154 U l-1
Cricetinae gen. sp. [21]
  Level: 1310 U l-1
Cricetinae gen. sp. [22]
  Serum level: 178 mg/dL
Cricetinae gen. sp. [23]
  Serum level: 136 mg/dL
